Results of several laboratories.
Lines come from different studies, so protocols differ.
Cell line: PANC-1
Read-out: cell growth or viability

COc1ccc(C(=O)O[C@@H]2CN3Cc4c(cc5c(c4OC)OCO5)[C@@]24C=C[C@H](OC)C[C@@H]34)cc1 — IC50 (WST-1): > 10 µM
CNc1ncc2cc(-c3ccc(-c4cccc(C)n4)cc3Cl)c(=O)n(C[C@H]3OC[C@H](N)CO3)c2n1 — IC50 (MTT; 24 h): 23.2 µM
CC(=O)c1ccc(N=Nc2c(C(=O)O)cc(O)c(O)c2O)cc1 — IC50 (MTT): 12.7 µM
CC(C)C[C@H](NC(=O)[C@H](Cc1ccccc1)NC(=O)c1cnccn1)B(O)O — IC50 (ATP luminescence): 0.01 µM
O=C(O)/C=C/c1ccc(O)c(O)c1 — IC50 (MTT): 4.1 µM
COc1c2c(cc3c1OCO3)[C@]13C=C[C@H](OC)C[C@H]1N(C2)C[C@H]3OC(=O)c1cccc(C)c1 — IC50 (WST-1): > 10 µM
COc1cc(Nc2nccc(-c3cnn4nc(OC)ccc34)n2)cc(C(F)(F)F)c1 — IC50 (ATP luminescence): 0.76 µM
Cc1ncsc1-c1ccc(CNC(=O)[C@@H]2C[C@@H](O)CN2C(=O)[C@@H](NC(=O)CCCCCCCCCCCC(=O)NCCCCC#Cc2cccc(-c3nn(-c4nc(C(=O)O)cs4)c(CC4CC4)c3Cc3ccc(S(N)(=O)=O)cc3)c2)C(C)(C)C)cc1 — GI50 (CCK-8; 72 h): 16.1 µM
Cc1ccc2[nH]c(=O)c3cc(C(=O)NCCCN(C)Cc4ccccc4)sc3c2c1 — IC50 (MTT; 24 h): 16.8 µM
COc1cccc2c1C(=O)c1c(O)c3c(c(O)c1C2=O)C[C@@](O)(C(=O)CO)C[C@@H]3O[C@H]1C[C@H](N)[C@H](O)[C@H](C)O1 — IC50 (WST-1; 72 h): 0.53 µM
CC(=O)c1ccc(/N=N/c2cc(/C=C/C(=O)O)ccc2O)cc1 — IC50 (MTT): > 50 µM
CCN(CC)CCCC(C)Nc1cnc(C(=O)Nc2cc(F)cc3cccnc23)cn1 (centres unmarked) — IC50 (MTT): 7.2 µM
O=C(O)c1cc(O)c(O)c(O)c1 — IC50 (MTT): 17.9 µM
COc1cccc(C(=O)O[C@@H]2CN3Cc4c(cc5c(c4OC)OCO5)[C@@]24C=C[C@H](OC)C[C@@H]34)c1 — IC50 (WST-1): 8.7 µM
